In ChEMBL document CHEMBL3091448, “Identification of potent and selective cathepsin S inhibitors containing different central cyclic scaffolds” (J Med Chem, 2013):

Legend:
Procathepsin L = Procathepsin L (Homo sapiens, UniProt P07711); assay: Inhibition of human cathepsin-L using Z-Val-Val-Arg-AMC as substrate up to 20 mins by fluorescence assay
How it was run: (§1)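 Fluorogenic quenched-peptide cleavage assay. Enzymes at 1 nM in 100 mM potassium phosphate pH 6.5, 5 mM EDTA-Na, 0.001% Triton X-100 and 5 mM DTT. Enzyme was added to the compound dilutions, then 20 μM substrate started the reaction: Z-Val-Val-Arg-AMC, or Z-Leu-Arg-AMC for CatK. Fluorescence (ex 360/em 465 nm) was read over 20 min. IC50 is the mean of ≥2 independent experiments.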

Cathepsin B = Cathepsin B (Homo sapiens, UniProt P07858); assay: Inhibition of human cathepsin-B using Z-Val-Val-Arg-AMC as substrate up to 20 mins by fluorescence assay; how it was run: as §1
A20 = assay: Inhibition of ovalbumin-induced antigen presentation in mouse A20 cells treated 1 hr before ovalbumin addition incubated for 16 hrs followed by co-cultured with DO10.10 T-cell hybridoma cells for 24 hrs assessed as IL-2 production by luminex single-bead analysis; type: functional, cell-based
How it was run: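 A20 cells were seeded at 3 × 10⁵/mL and preincubated with compound for 1 h. Ovalbumin was then added (5 mg/mL final) for 16 h. Cells were washed three times with PBS, then DO10.10 T-cell hybridoma cells (2 × 10⁵/mL) were added. After 24 h, IL-2 was quantified by Luminex single-bead assay using two anti-IL-2 antibodies. IC50 is the mean of ≥2 independent experiments.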

Cathepsin K = molecular target: T1, Cathepsin K (Homo sapiens, UniProt P43235); assay: Inhibition of human cathepsin-K using Z-Leu-Arg-AMC as substrate up to 20 mins by fluorescence assay; how it was run: as §1
T1 sequence (P43235 whole entry): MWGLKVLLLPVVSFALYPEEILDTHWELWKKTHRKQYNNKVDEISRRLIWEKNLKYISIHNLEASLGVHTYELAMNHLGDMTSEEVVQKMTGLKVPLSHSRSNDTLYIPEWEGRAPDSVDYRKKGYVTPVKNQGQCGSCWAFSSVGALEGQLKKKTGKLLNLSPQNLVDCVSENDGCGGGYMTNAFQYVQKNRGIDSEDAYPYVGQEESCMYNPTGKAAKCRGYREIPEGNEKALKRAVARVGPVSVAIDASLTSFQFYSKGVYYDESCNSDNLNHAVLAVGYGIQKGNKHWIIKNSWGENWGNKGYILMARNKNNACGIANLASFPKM

Cathepsin S [1] = molecular target: Cathepsin S (Homo sapiens, UniProt P25774); assay: Inhibition of human cathepsin-S using Z-Val-Val-Arg-AMC as substrate up to 20 mins by fluorescence assay; how it was run: as §1
Homo sapiens = species on record: Homo sapiens; assay: Selectivity ratio of IC50 for human cathepsin-K to IC50 for human cathepsin-S
[2] = Effective permeability of the compound by PAMPA; type: ADME; conditions: read-out: Peff
[3] = Oral bioavailability in C57Bl/6 mouse at 9 mg/kg; type: ADME, organism-based; conditions: in vivo
How it was run: (§2)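 Male C57Bl/6 mice, 8 weeks old, 24−29 g. Dosing was by oral gavage at 9 mg/kg as an aqueous microsuspension in gelatin/NaCl (7.5%/0.62%), or by iv bolus at 2 mg/kg in aqueous NaCl/30% 1-methyl-2-pyrrolidone. Terminal blood (n = 2 per time point) was collected into EDTA tubes and spun at 4 °C to obtain plasma. Plasma levels were measured by LC−MS/MS after acetonitrile precipitation. Values are the mean of two experiments.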

[4] = Volume of distribution at steady state in C57Bl/6 mouse at 2 mg/kg, iv and 9 mg/kg, po; type: ADME, organism-based; conditions: in vivo, read-out: Vdss; how it was run: as §2
[5] = Clearance in C57Bl/6 mouse at 2 mg/kg, iv and 9 mg/kg, po; type: ADME, organism-based; conditions: in vivo; how it was run: as §2
[6] = Half life in C57Bl/6 mouse at 9 mg/kg, po; type: ADME, organism-based; parameters: dose 9 mg/kg, route oral; conditions: in vivo; how it was run: as §2
Mus musculus [7] = assay: Dose normalized AUC in C57Bl/6 mouse at 9 mg/kg, po; type: ADME, organism-based; parameters: dose 9 mg/kg, route oral; conditions: in vivo; how it was run: as §2
[8] = Half life in C57Bl/6 mouse at 2 mg/kg, iv; type: ADME, organism-based; parameters: dose 2 mg/kg, route intravenous; conditions: in vivo; how it was run: as §2
Mus musculus [9] = assay: Dose normalized AUC in C57Bl/6 mouse at 2 mg/kg, iv; type: ADME, organism-based; parameters: dose 2 mg/kg, route intravenous; conditions: in vivo; how it was run: as §2
[10] = Metabolic stability in NMRI mouse plasma assessed as compound remaining at 1000 ng/mL after 4 hrs; type: ADME, cell-free; conditions: read-out: Stability
How it was run: (§3)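 Heparinized pooled NMRI mouse plasma was spiked with compound at 1000 ng/mL and incubated at 37 °C in an orbital shaker. Aliquots (n = 3 per time point) were taken at 2 min, 1 h and 4 h and analysed by LC−MS/MS.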

Plasma = assay: Metabolic stability in human plasma assessed as compound remaining at 1000 ng/mL after 5 hrs; type: ADME, cell-free
Cathepsin S [11] = molecular target: Cathepsin S (Mus musculus, UniProt O70370); assay: Inhibition of mouse cathepsin-S using Z-Val-Val-Arg-AMC as substrate up to 20 mins by fluorescence assay; how it was run: as §1
[12] = Drug degradation in NMRI mouse plasma at 1000 ng/mL after 4 hrs; type: ADME, cell-free; conditions: read-out: Drug degradation; how it was run: as §3
Mus musculus [13] = assay: Reduction of ovalbumin-induced IL-2 production in po dosed DO10.11 transgenic BALB/c mouse administered 30 mins before ovalbumin challenge measured after 4 hrs by luminex single-bead analysis; type: functional
How it was run: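 DO10.11 BALB/c mice carrying a transgenic ovalbumin-peptide TCR were dosed orally with compound, then challenged iv with 1.0 mg low-endotoxin ovalbumin. Plasma IL-2 was measured at 4 h by Luminex bead assay using two anti-IL-2 antibodies. Groups had n = 8, and reduction was expressed versus the ovalbumin challenge group (ANOVA with Dunnett test).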

Sequence of Cathepsin S (Homo sapiens, UniProt P25774) (P25774 whole entry): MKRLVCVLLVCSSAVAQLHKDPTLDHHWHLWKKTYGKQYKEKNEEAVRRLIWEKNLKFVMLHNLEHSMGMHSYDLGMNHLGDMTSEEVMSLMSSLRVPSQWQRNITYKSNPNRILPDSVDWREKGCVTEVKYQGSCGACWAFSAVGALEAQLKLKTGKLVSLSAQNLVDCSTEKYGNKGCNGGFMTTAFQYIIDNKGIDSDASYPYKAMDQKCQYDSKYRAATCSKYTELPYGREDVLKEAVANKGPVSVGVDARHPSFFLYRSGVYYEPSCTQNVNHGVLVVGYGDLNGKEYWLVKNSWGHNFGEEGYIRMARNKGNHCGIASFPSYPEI
Sequence of Cathepsin S (Mus musculus, UniProt O70370) (O70370 whole entry): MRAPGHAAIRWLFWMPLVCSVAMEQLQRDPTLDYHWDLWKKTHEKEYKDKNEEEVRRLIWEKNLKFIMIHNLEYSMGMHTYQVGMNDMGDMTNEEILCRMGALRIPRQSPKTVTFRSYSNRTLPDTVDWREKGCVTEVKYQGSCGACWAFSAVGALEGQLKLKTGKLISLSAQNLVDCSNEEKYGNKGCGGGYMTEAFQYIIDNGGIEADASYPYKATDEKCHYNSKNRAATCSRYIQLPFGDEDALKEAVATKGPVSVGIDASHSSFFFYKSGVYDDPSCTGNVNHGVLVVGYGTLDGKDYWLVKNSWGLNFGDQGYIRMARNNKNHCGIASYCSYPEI
Sequence of Procathepsin L (P07711 whole entry): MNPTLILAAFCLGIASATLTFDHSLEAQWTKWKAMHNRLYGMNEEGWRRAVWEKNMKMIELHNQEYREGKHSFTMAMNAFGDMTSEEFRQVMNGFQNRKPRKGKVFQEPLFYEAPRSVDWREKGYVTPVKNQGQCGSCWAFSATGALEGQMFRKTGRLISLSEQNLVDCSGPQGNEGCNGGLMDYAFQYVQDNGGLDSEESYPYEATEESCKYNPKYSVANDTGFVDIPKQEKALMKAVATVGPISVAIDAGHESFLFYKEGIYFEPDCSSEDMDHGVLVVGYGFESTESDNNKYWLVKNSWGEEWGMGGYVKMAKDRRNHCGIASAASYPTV

SMILES | IC50 (Procathepsin L) [nM] | IC50 (Cathepsin B) [nM] | IC50 (A20) [nM] | IC50 (Cathepsin K) [nM] | IC50 (Cathepsin S [1]) [nM] | also measured
N#CC1(NC(=O)[C@@H]2C[C@@H](S(=O)(=O)c3ccccc3)C[C@H]2C(=O)N2CCC(O)CC2)CC1 | 4600 | 5700 | 371 | > 25000 | – | Papp [2]: 0.2 ×10⁻⁶ cm/s
C[C@@H]1CN(C(=O)[C@@H]2C[C@H](S(=O)(=O)c3ccccc3)C[C@H]2C(=O)NC2(C#N)CC2)C[C@H](C)O1 | 2700 | 3200 | 1 | > 25000 | – | –
N#CC1(NC(=O)[C@@H]2C[C@@H](S(=O)(=O)c3ccccc3)C[C@H]2C(=O)N2CCOCC2)CCC1 | > 25000 | > 25000 | 236 | > 25000 | – | –
N#CC1(NC(=O)[C@@H]2C[C@@H](S(=O)(=O)c3ccccc3)C[C@H]2C(=O)N2CCCC2)CC1 | 17000 | 7100 | 29 | > 25000 | 2 | –
N#CC1(NC(=O)[C@@H]2C[C@@H](S(=O)(=O)c3ccccc3)C[C@H]2C(=O)Nc2ccc(F)cc2)CC1 | > 25000 | > 25000 | 391 | > 25000 | 26 | –
N#CC1(NC(=O)[C@@H]2C[C@@H](S(=O)(=O)c3ccccc3Cl)CN2C(=O)C2CCCCC2)CC1 | 8300 | – | 2 | > 25000 | 0.3 | metabolised at 4 h, 1000 ng/mL [12]: > 90%; IC50 (Cathepsin S [11]): 0.2 nM
N#CCNC(=O)[C@@H]1C[C@@H](S(=O)(=O)c2ccccc2C(F)(F)F)C[C@H]1C(=O)N1CCOCC1 | – | – | 2 | > 25000 | – | Ratio IC50 (Homo sapiens): > 20000
N#CC1(NC(=O)[C@@H]2C[C@@H](S(=O)(=O)c3ccccc3)C[C@H]2C(=O)N2CCNCC2)CC1 | 2600 | 13300 | 1340 | > 25000 | – | –
N#CC1(NC(=O)[C@@H]2C[C@@H](S(=O)(=O)c3ccccc3)C[C@H]2C(=O)N2CC3(COC3)C2)CC1 | 22200 | 29700 | 248 | > 25000 | – | –
N#CC1(NC(=O)[C@@H]2C[C@@H](S(=O)(=O)c3ccccc3)C[C@H]2C(=O)N2CCCCC2)CC1 | 4200 | 3600 | 5 | > 25000 | – | –
N#CC1(NC(=O)[C@@H]2C[C@@H](S(=O)(=O)c3ccccc3)C[C@H]2C(=O)N2CC(O)C2)CC1 | 16200 | 63300 | 572 | > 25000 | 7 | –
N#CC1(NC(=O)[C@@H]2C[C@@H](S(=O)(=O)c3ccccc3)CN2C(=O)c2ccccc2)CC1 | > 25000 | > 25000 | 217 | > 25000 | 13 | IC50 (Cathepsin S [11]): 29 nM
CC1CCN(C(=O)[C@@H]2C[C@H](S(=O)(=O)c3ccccc3)C[C@H]2C(=O)NC2(C#N)CC2)CC1 | 1900 | 700 | 2 | > 25000 | – | Papp [2]: 4.6 ×10⁻⁶ cm/s
CC(=O)N1C[C@H](S(=O)(=O)c2ccccc2Cl)C[C@H]1C(=O)NC1(C#N)CC1 | 29700 | 47600 | 19 | > 25000 | 1 | Activity (Mus musculus [13]): Dose-dependent effect; ED50 (Mus musculus [13]): 5 mg/kg; bioavailability [3]: 53%; Vd [4]: 0.5 L/kg; clearance [5]: 29 mL/min/kg; half-life [6]: 30 min; AUC/dose (Mus musculus [7]): 309 ng·h/mL; half-life [8]: 18 min; AUC/dose (Mus musculus [9]): 581 ng·h/mL; remaining at 4 h, 1000 ng/mL [10]: 72%; Stability (Plasma): Stable; IC50 (Cathepsin S [11]): 2 nM

Further lines, with some results ahead:

IC50 (Procathepsin L) [nM] | IC50 (Cathepsin B) [nM] | IC50 (A20) [nM] | IC50 (Cathepsin K) [nM] | IC50 (Cathepsin S [1]) [nM] | SMILES | also measured
4100 | 13100 | 16 | > 25000 | 1 | N#CC1(NC(=O)[C@@H]2C[C@@H](S(=O)(=O)c3ccccc3)C[C@H]2C(=O)N2CC3CCC(C2)O3)CC1 | –
> 25000 | > 25000 | 43 | > 25000 | 3 | CC(C)(C#N)NC(=O)[C@@H]1C[C@@H](S(=O)(=O)c2ccccc2)C[C@H]1C(=O)N1CCOCC1 | –
12200 | 8500 | 12 | 29700 | – | N#CC1(NC(=O)[C@@H]2C[C@@H](S(=O)(=O)c3ccccc3)C[C@H]2C(=O)N2CCOCC2)CC1 | –
– | – | 208 | > 25000 | 12 | N#CCNC(=O)[C@@H]1CN(S(=O)(=O)c2ccccc2Cl)C[C@H]1C(=O)N1CCOCC1 | Ratio IC50 (Homo sapiens): > 1000
33600 | 39400 | 44 | > 25000 | 10 | N#CC1(NC(=O)[C@@H]2C[C@@H](S(=O)(=O)c3ccccc3)C[C@H]2C(=O)N2CCC2)CC1 | –
24900 | 22900 | 91 | > 25000 | 6 | CN(C)C(=O)[C@@H]1C[C@H](S(=O)(=O)c2ccccc2)C[C@H]1C(=O)NC1(C#N)CC1 | –
15800 | 38000 | 816 | > 25000 | 4 | N#CC1(NC(=O)[C@@H]2C[C@@H](S(=O)(=O)c3ccccc3)C[C@H]2C(=O)N2CCS(=O)(=O)CC2)CC1 | Papp [2]: 0.2 ×10⁻⁶ cm/s
– | – | 3 | > 25000 | – | N#CCNC(=O)[C@@H]1C[C@@H](S(=O)(=O)c2ccccc2Cl)C[C@H]1C(=O)N1CCOCC1 | Ratio IC50 (Homo sapiens): > 20000
– | – | 4240 | > 25000 | 271 | N#CCNC(=O)[C@@H]1CN(S(=O)(=O)c2ccccc2)C[C@H]1C(=O)N1CCOCC1 | Ratio IC50 (Homo sapiens): > 90
– | – | 4510 | > 25000 | – | N#CCNC(=O)[C@@H]1C[C@@H](S(=O)(=O)CC2CC2)C[C@H]1C(=O)N1CCOCC1 | Ratio IC50 (Homo sapiens): > 100
– | – | 118 | > 25000 | 18 | N#CCNC(=O)[C@@H]1CN(S(=O)(=O)c2ccccc2C(F)(F)F)C[C@H]1C(=O)N1CCOCC1 | Ratio IC50 (Homo sapiens): > 1000
4700 | 6400 | 17 | > 25000 | 2 | CN1CCN(C(=O)[C@@H]2C[C@H](S(=O)(=O)c3ccccc3)C[C@H]2C(=O)NC2(C#N)CC2)CC1 | –
11700 | 6200 | 23 | 15500 | 0.7 | N#CCNC(=O)[C@@H]1C[C@@H](S(=O)(=O)c2ccccc2)C[C@H]1C(=O)N1CCOCC1 | bioavailability [3]: 18%; Vd [4]: 0.5 L/kg; clearance [5]: 39 mL/min/kg; half-life [6]: 54 min; AUC/dose (Mus musculus [7]): 77 ng·h/mL; half-life [8]: 18 min; AUC/dose (Mus musculus [9]): 427 ng·h/mL; remaining at 4 h, 1000 ng/mL [10]: 99%; Stability (Plasma): Stable; IC50 (Cathepsin S [11]): 1 nM; Ratio IC50 (Homo sapiens): > 20000
– | – | 925 | 855 | 830 | N#CCNC(=O)[C@@H]1CC(F)(F)C[C@H]1C(=O)N1CCOCC1 | Ratio IC50 (Homo sapiens): 1
– | – | – | 16 | 640 | COc1ccc(C(C#N)NC(=O)[C@@H]2CCCC[C@@H]2NC(=O)/C=C/c2ccccc2)cc1OC (some centres not stated) | –
